For test [1], the species on record is Homo sapiens. Description: Selectivity ratio of EC50 for human oxytocin receptor to EC50 for human vasopressin V1a receptor.
A further test addresses T1, Oxytocin receptor (Homo sapiens, UniProt P30559).
T1 sequence (P30559 whole entry): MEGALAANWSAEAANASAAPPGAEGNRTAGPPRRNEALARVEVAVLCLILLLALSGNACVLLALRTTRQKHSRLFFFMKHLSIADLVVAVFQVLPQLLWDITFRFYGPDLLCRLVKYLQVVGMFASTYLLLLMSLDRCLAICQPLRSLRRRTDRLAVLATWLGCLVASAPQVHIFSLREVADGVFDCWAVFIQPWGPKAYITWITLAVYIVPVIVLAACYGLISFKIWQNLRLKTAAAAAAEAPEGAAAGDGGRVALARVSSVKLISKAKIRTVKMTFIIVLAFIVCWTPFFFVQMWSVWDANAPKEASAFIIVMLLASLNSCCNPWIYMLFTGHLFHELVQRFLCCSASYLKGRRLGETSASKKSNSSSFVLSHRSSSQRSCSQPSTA
As to the kind of experiment: Agonist activity at human OT receptor expressed in CHO-K1 cells by luciferase reporter gene assay. The test is classed as functional, cell-based.

The target of test [2] is Vasopressin V1a/V2 (Homo sapiens) (UniProt P30518+P37288). As to the kind of experiment: Selectivity ratio of EC50 for human vasopressin V2 receptor to EC50 for human vasopressin V1a receptor.
Vasopressin V1a/V2 (Homo sapiens), sequence (P30518 whole entry, looked up): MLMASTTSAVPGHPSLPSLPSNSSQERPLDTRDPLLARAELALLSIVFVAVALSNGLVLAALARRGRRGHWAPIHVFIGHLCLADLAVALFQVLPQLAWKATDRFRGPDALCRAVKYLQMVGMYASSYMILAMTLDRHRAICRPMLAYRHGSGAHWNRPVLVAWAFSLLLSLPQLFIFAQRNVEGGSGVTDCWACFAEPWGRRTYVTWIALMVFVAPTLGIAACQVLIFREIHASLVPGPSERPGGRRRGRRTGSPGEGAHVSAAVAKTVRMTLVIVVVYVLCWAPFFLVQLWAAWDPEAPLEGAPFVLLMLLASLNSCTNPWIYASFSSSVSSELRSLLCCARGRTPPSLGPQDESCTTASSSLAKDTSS
Vasopressin V1a/V2 (Homo sapiens), sequence (P37288 whole entry, looked up): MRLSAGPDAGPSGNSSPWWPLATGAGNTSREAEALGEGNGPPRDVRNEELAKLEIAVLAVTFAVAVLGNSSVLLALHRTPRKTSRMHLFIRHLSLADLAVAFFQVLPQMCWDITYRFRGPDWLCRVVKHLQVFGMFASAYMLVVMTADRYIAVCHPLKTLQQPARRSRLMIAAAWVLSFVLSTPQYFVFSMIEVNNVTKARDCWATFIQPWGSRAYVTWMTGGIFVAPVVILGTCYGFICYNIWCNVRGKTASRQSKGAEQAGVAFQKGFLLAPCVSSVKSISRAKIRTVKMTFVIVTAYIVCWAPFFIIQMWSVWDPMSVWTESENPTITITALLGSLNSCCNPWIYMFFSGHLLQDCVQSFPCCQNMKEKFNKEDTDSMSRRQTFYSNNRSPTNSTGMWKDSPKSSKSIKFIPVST
A further test addresses Vasopressin V2 receptor (Homo sapiens, UniProt P30518). Description: Agonist activity at recombinant human vasopressin V2 receptor expressed in HEK293 cells by luciferase reporter gene assay. Type of test: functional, cell-based. In general terms: In a reporter assay the amount or activity of a reporter protein is the signal.
The next test deals with Vasopressin V1a receptor (Homo sapiens, UniProt P37288). Description: Agonist activity at recombinant human vasopressin V1a receptor expressed in HEK293 cells by luciferase reporter gene assay. Type of test: functional, cell-based. The conditions noted are these: read-out: EC50.
Vasopressin V1a receptor, sequence (P37288 whole entry): as the sequence (P37288 whole entry, looked up) above
In a further test the target is T2, Vasopressin V1b receptor (Homo sapiens, UniProt P47901).
T2 sequence (P47901 whole entry): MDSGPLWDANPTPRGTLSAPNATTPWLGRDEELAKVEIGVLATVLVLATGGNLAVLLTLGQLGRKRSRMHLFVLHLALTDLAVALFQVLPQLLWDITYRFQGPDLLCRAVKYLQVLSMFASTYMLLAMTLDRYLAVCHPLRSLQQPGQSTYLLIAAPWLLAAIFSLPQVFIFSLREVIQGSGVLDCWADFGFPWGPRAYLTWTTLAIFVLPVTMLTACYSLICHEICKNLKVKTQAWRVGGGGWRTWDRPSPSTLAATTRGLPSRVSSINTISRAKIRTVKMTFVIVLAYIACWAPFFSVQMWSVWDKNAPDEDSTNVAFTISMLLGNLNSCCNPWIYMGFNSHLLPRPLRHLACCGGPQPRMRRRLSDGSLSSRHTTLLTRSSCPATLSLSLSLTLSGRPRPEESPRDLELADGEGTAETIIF
As to the kind of experiment: Agonist activity at recombinant human vasopressin V1b receptor expressed in Flp-In-293 cells by luciferase reporter gene assay. Type of test: functional, cell-based. As to conditions: read-out: EC50. In outline: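 Reporter gene assays in HEK293 cells transiently cotransfected with V1a (human or rat) or human V2 receptor vector plus NFAT-luciferase (V1a) or CRE-luciferase (V2) reporter; V1b in Flp-In-293 stably expressing receptor, OT in CHO-K1 stably expressing receptor, both transiently transfected with NFAT-luciferase. Two days post-transfection, peptides added for 5 h at 37 °C, lysis with luciferin, luminescence read.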

Test [3] is filed under the species Homo sapiens. As to the kind of experiment: Selectivity ratio of EC50 for human vasopressin V1b receptor to EC50 for human vasopressin V1a receptor.

Bridge positions count the residues as written; N and C are the ends. Square brackets hold non-standard residues; d marks the D form. Peptide text beside a SMILES is read from it. Orn(iPr) = CC(C)NCCC[C@H](N)C(=O)O; 3Pal = N[C@@H](Cc1cccnc1)C(=O)O; 2Thi = N[C@@H](Cc1cccs1)C(=O)O; 3Thi = N[C@@H](Cc1ccsc1)C(=O)O; Orn = NCCC[C@H](N)C(=O)O; Dab = NCC[C@H](N)C(=O)O; Ac4c = NC1(C(=O)O)CCC1

Vasopressin V2 receptor, sequence (P30518 whole entry): as the sequence (P30518 whole entry, looked up) above

For the compound `CC[C@H](C)[C@@H]1NC(=O)[C@H](Cc2cccs2)NC(=O)[C@@H](N)CSSC[C@@H](C(=O)N2CCC[C@H]2C(=O)N[C@@H](CCCNC(C)C)C(=O)NCC(N)=O)NC(=O)[C@H](CC(N)=O)NC(=O)[C@H](CC(N)=O)NC1=O` (H-C[2Thi]INNCP[Orn(iPr)]G-NH2; disulfide 1-6), the Ratio EC50 was 61 in the test filed under Homo sapiens [1], above 710 in test [2] and 18 in the test filed under Homo sapiens [3]. In addition, the EC50 at Oxytocin receptor (read-out: EC50) was 860 nM; at Vasopressin V2 receptor (hek293, read-out: EC50), above 10000 nM; at Vasopressin V2 receptor (read-out: pEC50 (converted)), above 10000 nM; on Vasopressin V1a receptor, 14 nM; at Vasopressin V1b receptor, 260 nM.

Turning to `CC[C@H](C)[C@@H]1NC(=O)[C@H](Cc2cccs2)NC(=O)[C@@H](N)CSSC[C@@H](C(=O)N2CCC[C@H]2C(=O)N[C@@H](CCCN)C(=O)NCC(N)=O)NC(=O)[C@H](CC(N)=O)NC(=O)[C@H](CC(N)=O)NC1=O` (H-C[2Thi]INNCP[Orn]G-NH2; disulfide 1-6), the Ratio EC50 in the test listed under Homo sapiens [1] was above 660; in test [2], above 660; in the test listed under Homo sapiens [3] it was 14. Besides, the EC50 at Oxytocin receptor (cho-k1, read-out: EC50) was above 10000 nM; on Oxytocin receptor (read-out: pEC50 (converted)), above 10000 nM; at Vasopressin V2 receptor (hek293, read-out: EC50) it was above 10000 nM; at Vasopressin V2 receptor (read-out: pEC50 (converted)) it was above 10000 nM; at Vasopressin V1a receptor it was 15 nM; on Vasopressin V1b receptor it was 220 nM.

For the compound `CC[C@H](C)[C@@H]1NC(=O)[C@H](Cc2cccnc2)NC(=O)[C@@H](N)CSSC[C@@H](C(=O)N2CCC[C@H]2C(=O)N[C@@H](CCN)C(=O)NCC(N)=O)NC(=O)[C@H](CC(N)=O)NC(=O)[C@H](CCC(N)=O)NC1=O` (H-C[3Pal]IQNCP[Dab]G-NH2; disulfide 1-6), the Ratio EC50 in the test filed under Homo sapiens [1] was above 330; in test [2] it was above 330; in the test listed under Homo sapiens [3], 6.6. Also, the EC50 is above 10000 nM on Oxytocin receptor (cho-k1, read-out: EC50); above 10000 nM on Oxytocin receptor (read-out: pEC50 (converted)); above 10000 nM on Vasopressin V2 receptor (hek293, read-out: EC50); above 10000 nM on Vasopressin V2 receptor (read-out: pEC50 (converted)); 30 nM at Vasopressin V1a receptor; 200 nM at Vasopressin V1b receptor.

On to `CC[C@H](C)[C@@H]1NC(=O)[C@H](Cc2ccsc2)NC(=O)[C@@H](N)CSSC[C@@H](C(=O)N2CCC[C@H]2C(=O)N[C@@H](CCN)C(=O)NCC(N)=O)NC(=O)[C@H](CC(N)=O)NC(=O)[C@H](CC(N)=O)NC1=O` (H-C[3Thi]INNCP[Dab]G-NH2; disulfide 1-6), for which the Ratio EC50 is above 1300 in the test filed under Homo sapiens [1], above 1300 in test [2] and 51 in the test listed under Homo sapiens [3]. Besides, the EC50 at Oxytocin receptor (cho-k1, read-out: EC50) is above 10000 nM; at Oxytocin receptor (read-out: pEC50 (converted)) it was above 10000 nM; at Vasopressin V2 receptor (hek293, read-out: EC50) it was above 10000 nM; on Vasopressin V2 receptor (read-out: pEC50 (converted)), above 10000 nM; at Vasopressin V1a receptor, 7.4 nM; at Vasopressin V1b receptor it was 380 nM.

As for `CC[C@H](C)[C@@H]1NC(=O)[C@H](Cc2ccsc2)NC(=O)[C@@H](N)CSSC[C@@H](C(=O)N2CCC[C@H]2C(=O)N[C@@H](CCCN)C(=O)NCC(N)=O)NC(=O)[C@H](CC(N)=O)NC(=O)[C@H](CC(N)=O)NC1=O` (H-C[3Thi]INNCP[Orn]G-NH2; disulfide 1-6), the figures for the Ratio EC50 (in the test filed under Homo sapiens [1]; in test [2]; in the test filed under Homo sapiens [3]) were above 1300, above 1300 and 47, respectively. For the same compound, the EC50 was above 10000 nM on Oxytocin receptor (cho-k1, read-out: EC50); above 10000 nM on Oxytocin receptor (read-out: pEC50 (converted)); above 10000 nM on Vasopressin V2 receptor (hek293, read-out: EC50); above 10000 nM on Vasopressin V2 receptor (read-out: pEC50 (converted)); 7.3 nM on Vasopressin V1a receptor; 350 nM on Vasopressin V1b receptor.

As to `CC[C@H](C)[C@@H]1NC(=O)C2(CCC2)NC(=O)[C@@H](N)CSSC[C@@H](C(=O)N2CCC[C@H]2C(=O)N[C@@H](CCN)C(=O)NCC(N)=O)NC(=O)[C@H](CC(N)=O)NC(=O)[C@H](CC(N)=O)NC1=O` (H-C[Ac4c]INNCP[Dab]G-NH2; disulfide 1-6), the Ratio EC50 in the test listed under Homo sapiens [1] is above 830; in test [2], above 830; in the test filed under Homo sapiens [3] it was 10. The EC50 was above 10000 nM on Oxytocin receptor (cho-k1, read-out: EC50); above 10000 nM at Oxytocin receptor (read-out: pEC50 (converted)); above 10000 nM at Vasopressin V2 receptor (hek293, read-out: EC50); above 10000 nM at Vasopressin V2 receptor (read-out: pEC50 (converted)); 12 nM on Vasopressin V1a receptor; 120 nM at Vasopressin V1b receptor.
